# CSN deneddyl inh: CSN deneddylation inhibition. Q92905. 0.38% of 360,000 active. Purified CSN, SCF-Nedd8-OG deneddylation, fluorescence polarization. inhibition, % at 12.5 µM;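 active means pattern-corrected inhibition above about 35%, with an unprinted fluorescence ratio check between 0.5 and 1.5, limit read from the data, passing the limit was not always enough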;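 further: 0% = enzyme with substrate and 100% = substrate without enzyme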
#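 test system = HEK293T-derived human Csn5 enzyme | amount = 0.24 nM Csn5 enzyme, final concentration | medium = Tris/NaCl/DTT buffer, pH 7.5 | schedule = 90 min reaction at room temperature | signal = FP | evaluation = inhibition of Csn5 cleavage, % | compound dosing = single dose of 12.5 µM compound with 0.25% DMSO | probe or stimulus = 10 nM SCFSkp2-Nedd8OG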
# CRFBP-R2 block: antagonists of CRF-binding protein/CRF-R2 receptor complex; inhibition, % at 11.8 µM; 0.59% of 350,000 active; HEK293 CRF-R2/CRF-BP, CRF-induced calcium fluorescence;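 active means inhibition of the ligand-induced calcium signal above about 50% at the single tested concentration, limit read from the data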
# CRFBP-R2 agonist: CRF-BP/CRF-R2 complex agonism. activation, % at 13.2 µM. HEK293 CRF-R2/CRF-BP, calcium dye fluorescence (FLIPR); percent of saturating CRF peptide response. 0.46% of 350,000 active;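 active means activation of at least 50%, plus an integration ratio under a set limit after plate pattern correction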;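 further: plate controls were neutral control wells without compound for no effect and CRF at EC100 for full effect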
# TPT1 inh: C. albicans TPT1 enzyme inhibition; AID 1962; recombinant caTPT1, FP RNA substrate dephosphorylation; inhibition, % at 5 µM; 0.81% of 300,000 active;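 active means inhibition above the mean of all tested compounds plus 3 SD, set per screening campaign, cut at about 24% in these data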;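 further: plate controls were DMSO alone for no effect and ferristatin control at 100 nM for full effect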
# Rpn11 block: inhibitors of human proteasome Rpn11. calls only at 20 µM. AID 588493. human 26S proteasome, Ub4-pepOG fluorescence polarization; 20S core pre-blocked with epoxomicin. O00487. 0.59% of 360,000 active;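 active means inhibition at 20 µM, scaled to each plate's controls, above about 33%, limit read from the data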
# HNF4A DNA FP: change in binding of human HNF4 alpha to DNA; P41235; HNF4a-FITC DNA binding, fluorescence polarization, 1 h; activity change, % at 10 µM; 0.3% of 360,000 active; AID 1224865; in the data active means activity change above about 30%, passing the limit was not always enough
# TPT1 inh confirm: TPT1 (C. albicans) inhibition, confirmation. 74% of 2,400 active. shares compounds with TPT1 inh. recombinant caTPT1, fluorescence polarization, RNase T1 coupled. inhibition, % at 5 µM;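 active means inhibition above the primary screen limit, the mean inhibition of all tested compounds plus 3 SD, cut at about 25% in these data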
# RNase T1 inh: counter-screen for TPT1 inhibitors: inhibitors of Aspergillus oryzae RNase T1 | shares compounds with TPT1 inh | RNase T1 cleavage, fluorescence polarization, 1536-well | inhibition, % at 5 µM | 83% of 2,400 active;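 active means inhibition above the solvent-only control well mean plus 3 SD, limit set per screening run, cut at about 23% in these data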;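 further: plate controls were DMSO wells with enzyme for no effect and wells without RNase T1 for full effect; inhibitors block cleavage so intact labeled substrate keeps polarization high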
# Rpn11 confirm: confirmation of human proteasome Rpn11 inhibitors; shares compounds with Rpn11 block; 29% of 1,900 active; inhibition, % at 20 µM; purified human 26S proteasome, Ub4-pepOG fluorescence polarization; proteasome pretreated with epoxomicin
# MMP-2 counter: MMP-2 (human) inhibition counter-screen; shares compounds with Rpn11 block; recombinant MMP-2, FRET peptide cleavage fluorescence; inhibition, % at 20 µM; 4% of 1,900 active;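 further: human MMP-2 activated beforehand with APMA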
# Thrombin FP: blocks bovine thrombin, flagging nonselective RPN11 hits; bovine thrombin cleavage of Ub4-pepOG, fluorescence polarization; inhibition, % at 20 µM; AID 602333; 13% of 1,900 active; shares compounds with Rpn11 block;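 active means mean inhibition at least 40% at 20 µM, or signal 3 deviations below plate average, so some actives read negative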;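 further: plate controls were thrombin with DMSO for no effect and buffer wells lacking thrombin for full effect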
# Target sequence (P00735 whole entry, looked up): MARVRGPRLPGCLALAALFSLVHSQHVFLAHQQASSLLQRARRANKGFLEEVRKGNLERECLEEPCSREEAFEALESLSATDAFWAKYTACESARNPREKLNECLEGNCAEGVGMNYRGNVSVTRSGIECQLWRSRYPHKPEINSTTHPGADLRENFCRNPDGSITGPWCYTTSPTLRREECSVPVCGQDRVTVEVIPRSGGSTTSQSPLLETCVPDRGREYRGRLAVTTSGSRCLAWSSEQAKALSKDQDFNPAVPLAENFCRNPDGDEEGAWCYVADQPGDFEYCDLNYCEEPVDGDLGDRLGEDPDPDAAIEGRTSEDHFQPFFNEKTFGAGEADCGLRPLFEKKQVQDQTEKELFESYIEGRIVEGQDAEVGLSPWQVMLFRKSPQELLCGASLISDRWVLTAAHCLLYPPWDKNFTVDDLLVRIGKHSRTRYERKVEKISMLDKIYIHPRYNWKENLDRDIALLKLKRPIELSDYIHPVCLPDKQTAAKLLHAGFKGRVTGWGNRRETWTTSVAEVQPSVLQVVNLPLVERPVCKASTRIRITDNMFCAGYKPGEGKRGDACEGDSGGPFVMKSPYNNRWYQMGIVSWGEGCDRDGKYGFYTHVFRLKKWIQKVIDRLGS
# * = called active by the depositor; i = inactive; x = no result shown; + = active, no number; ! = a repeat was not active. Rows were chosen to be rich in hits. Some 2.3% of all compounds tested hit in one or more screens of this group. Unless noted, no stated cut-off is given here; in the data, active means inhibition above about 40%; inactive means the rest.
SMILES,CSN deneddyl inh,CRFBP-R2 block,CRFBP-R2 agonist,TPT1 inh,Rpn11 block,HNF4A DNA FP,TPT1 inh confirm,RNase T1 inh,Rpn11 confirm,MMP-2 counter,Thrombin FP
N#C/C(=C\c1ccc(O)c(O)c1)C(=O)Nc1ccccc1,5,-41,6,33*,+,4,40*,48*,91*,9,27
Cc1cc(/C=C2\SC(=S)NC2=O)c(C)[nH]1,93,-12,17,131*,+,57*,97*,108*,45*,17,38
COCCNC(=O)C(c1cccc(OC)c1)N(C(=O)Cn1nnc2ccccc21)c1cccnc1 (stereo unspecified),-3,-4,2,-2,i,0,x,x,x,x,x
Cc1ccc(S(=O)(=O)NCCC(=O)N2CCCCCC2)cc1,-3,0,0,0,i,1,x,x,x,x,x
CCN1C(=O)/C(=C2/Sc3ccccc3N2CC)S/C1=N\c1ncn[nH]1,136,-3,-1,36*,+,22,57*,69*,162*,-70,104*
O=C(CN(C1CCCCC1)S(=O)(=O)c1ccc(F)cc1)NC1CC1,0,-6,-1,0,i,1,x,x,x,x,x
CC(=O)Nc1ccc(S(=O)(=O)N2CCN(C(=O)C3COc4ccccc4O3)CC2)cc1 (stereo unspecified),4,0,-3,-1,i,3,x,x,x,x,x
C/C(=N\NC(=S)Nc1cccc(C)c1)c1cccc(N)c1,-4,18,-3,2,i,-3,x,x,x,x,x
Cc1cc(N/N=C/c2ccc([N+](=O)[O-])o2)nc2ccccc12,29,-25,12,49*,+,21,50*,64*,25,-12,10
Nc1nc(-c2ccccc2)c(-c2ccccc2)n1N,7,-30,4,51*,+,17,29*,38*,13,-31,14
CCCCNC(=O)c1ccccc1C(=O)NC1(C(=O)NCCCC)CCCC1,-2,-4,1,x,i,2,x,x,x,x,x
COc1ccc(S(=O)(=O)N2CC(O)CC2C(=O)OCc2nc3sc(C)c(C)c3c(=O)[nH]2)cc1 (stereo unspecified),25,-5,3,33*,+,25,47*,65*,22,-17,10
COc1nc(N)c(S(=O)(=O)c2ccccc2)cc1C#N,12,4,-1,30*,+,16,30*,41*,13,-39,-11
Cn1c(-c2c(N)n(CCc3ccccc3)c3nc4ccccc4nc23)nc2ccccc21,4,-155,51*,38*,+,22,48*,60*,38,-2,29
COC(=O)/C=C1\SC(=Nc2ccc(Cl)c(Cl)c2)NC1=O,1,32,0,-4,i,0,x,x,x,x,x
CC1=Nc2ccccc2/C1=C\c1nc(-c2ccccc2)oc1O,16,-15,10,80*,+,28,99*,108*,43*,-5,22
COc1cc(/C=c2\sc3n(c2=O)C(c2ccccc2)C(c2ccccc2)=NN=3)ccc1O (stereo unspecified),6,-3,1,35*,+,10,50*,56*,23,20,19
CC1(C)C2CCC1(C(=O)O)c1nc3ccccc3nc12 (stereo unspecified),4,20,-2,9,i,3,x,x,x,x,x
O=[N+]([O-])c1ccc(/C=N/Nc2ccnc3cc(Cl)ccc23)o1,10,-8,0,68*,+,14,62*,78*,39,-15,16
COc1ccc2c(C(=O)NCCCCO)c(-c3ccc(S(C)(=O)=O)cc3)sc2c1,4,1,0,x,i,2,x,x,x,x,x
O=C(Nc1ccc(Cl)cc1)N(CCCN1CCOCC1)Cc1cccs1,3,0,0,3,i,-3,x,x,x,x,x
O=C(O)CSc1ncnc2scc(-c3ccc(Br)cc3)c12,3,1,1,35*,+,2,46*,55*,37,-1,25
c1ccc(-c2n[nH]nc2-c2ccccc2)cc1,-1,9,-4,-1,i,-1,x,x,x,x,x
O=C(NNC(=O)c1ccc[nH]1)c1cccc(C(F)(F)F)c1,2,-1,1,-5,i,5,x,x,x,x,x
O=C(Nc1cccc2nsnc12)c1ccc(-c2cccc(Cl)c2)o1,21,-28,6,31*,+,27,30*,38*,21,6,10
SMILES,CSN deneddyl inh,CRFBP-R2 block,CRFBP-R2 agonist,TPT1 inh,Rpn11 block,HNF4A DNA FP,TPT1 inh confirm,RNase T1 inh,Rpn11 confirm,MMP-2 counter,Thrombin FP
COc1ccc(C)cc1Nc1n[n+](-c2ccccc2)c(-c2ccc(N(C)C)cc2)s1,15,-3,5,51*,+,68*,90*,99*,75*,3,127*
COc1cc(/C=C2/SC(=S)N(c3c(C)n(C)n(-c4ccccc4)c3=O)C2=O)ccc1O,31,-37,11,29*,+,25,29*,42*,63*,-10,43*
COCCCn1c(=O)/c(=C\c2cccc(OC)c2OC)s/c1=C(/C#N)C(=O)Nc1ccc(C(=O)O)cc1,22,-5,2,62*,+,14,73*,87*,46*,2,86*
COc1ccc(C2C(C(=O)Nc3ccccc3OC)=C(C)Nc3ncnn32)cc1 (stereo unspecified),4,13,1,0,i,0,x,x,x,x,x
Cc1cc(C)c(S(=O)(=O)NCC(=O)NCc2ccco2)c(C)c1,3,-2,-2,-4,i,2,x,x,x,x,x
CC1=C(C(=O)c2ccccc2)C(c2ccc(N3CCOCC3)cc2)NC(=O)N1 (stereo unspecified),24,-17,7,28*,+,17,39*,51*,51*,-18,41*
CCN1C(=O)/C(=C/C=C2/CCCN2C)OC1=S,-2,-15,47,78*,+,88*,106*,116*,43*,6,54*

# Source: PubChem BioAssay (several laboratories)
